Activity calls are given as the source filed them. The calls are words filed in the database; no cut-off is given here.
What was measured:
[1] = biological target: T1, DNA topoisomerase 2-alpha (Homo sapiens, UniProt P11388); assay: Inhibition of human topoisomerase 2 p170alpha assessed as relaxation of lambda ZAPII plasmid Bluescript KS+ DNA at 100 uM by SDS electrophoresis
How it was run: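 Compound at 100 µM in 0.5% Cremophor EL, 30 min at 37 °C. Stopped with 1% SDS, then proteinase K 50 µg/mL and chloroform-isoamyl alcohol extraction. Run on 1% TAE agarose with ethidium bromide 0.5 µg/mL post-stain. Etoposide 100 µM as control.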

Saccharomyces cerevisiae [2] = assay: DNA damaging activity against wild type DNA repairing RAD gene expressing yeast at 200 ug/mL by agar well diffusion assay; type: functional, organism-based
How it was run: (§1)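 Yeast strains (rad52Y; RAD+ wild type) were seeded separately on 1% nutrient agar plates. Samples at 200 µg/mL in 1:1 DMSO-MeOH were placed in wells cut by removing 7 mm plugs. Activity was the width (mm) of the zone around the well with no visible yeast growth. Camptothecin and streptonigrin at 5 µg/mL served as controls.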

Saccharomyces cerevisiae [3] = assay: DNA damaging activity against topoisomerase 2-deficient RS321N mutant yeast assessed as drug level required to produce 12 mm zone of inhibition by agar well diffusion assay; type: functional
How it was run: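 S. cerevisiae RS321N seeded on 1% nutrient agar. Samples in 1:1 DMSO-MeOH went into 7 mm wells. The read-out was the zone (mm) of no visible growth. Several concentrations were tested, and the dose giving a 12 mm zone (IC12) was calculated by regression.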

Saccharomyces cerevisiae [4] = assay: DNA damaging activity against topoisomerase 2-deficient rad52Y mutant yeast at 200 ug/mL by agar well diffusion assay; type: functional, organism-based; how it was run: as §1
Saccharomyces cerevisiae [5] = assay: DNA damaging activity against wild type DNA repairing RAD gene expressing yeast assessed as drug level required to produce 12 mm zone of inhibition by agar well diffusion assay; type: functional
How it was run: (§2)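 Saccharomyces cerevisiae strains (RS321N, rad52Y, RAD+) were seeded separately onto 1% nutrient agar. Samples at 200 µg/mL in 1:1 DMSO-MeOH went into 7 mm wells, and the clear growth-free zone was measured in mm. For actives, several concentrations were tested, and the dose giving a 12 mm zone (IC12) came from regression. Camptothecin and streptonigrin at 5 µg/mL served as controls.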

Saccharomyces cerevisiae [6] = assay: DNA damaging activity against topoisomerase 2-deficient rad52Y mutant yeast assessed as drug level required to produce 12 mm zone of inhibition by agar well diffusion assay; type: functional; how it was run: as §2
[7] = biological target: T1, DNA topoisomerase 2-alpha; assay: Inhibition of human topoisomerase 2 p170alpha assessed as relaxation of lambda ZAPII plasmid Bluescript KS+ DNA by SDS electrophoresis
How it was run: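 Supercoiled pBlueScript KS(+) (about 200 ng) relaxed by 4 units human topo II (p170) in Tris-HCl pH 8.0 buffer with 120 mM KCl, 10 mM MgCl2, 0.5 mM ATP and DTT. Compound in 0.5% Cremophor EL, dilution series in triplicate, 30 min at 37 °C. SDS/proteinase K stop, then 1% TAE agarose gel with ethidium bromide staining. IC50 from the dilution series.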

[8] = biological target: T1, DNA topoisomerase 2-alpha; assay: Inhibition of human topoisomerase 2 p170alpha assessed as movement supercoiled lambda ZAPII plasmid Bluescript KS+ DNA at 100 uM after 60 mins by electrophoretic mobility shift assay
How it was run: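 Mobility shift with pBlueScript KS(+) and 6 units human topo II (p170) in ATP-free buffer. Buffer, running buffer and gel were all at pH 6.4. Compound at 100 µM, with etoposide 50 µM as control. No SDS/proteinase K stop; samples loaded directly onto a TAE gel containing 1.0 µg/mL ethidium bromide.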

NCI-H460 = assay: Cytotoxicity against human NCI-H460 cells after 48 hrs by MTT assay at up to 10 uM; type: functional, cell-based
How it was run: (§3)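 Cells kept in RPMI with 10% FBS at 37 °C, 5% CO2. Log-phase cells were treated in triplicate with 0-10 µM compound for 48 h at 37 °C in humidified 5% CO2. Viability was read by MTT absorbance on a plate reader.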

Nucleic Acid = assay: Displacement of methyl green dye from DNA by spectrophotometry; type: nucleic-acid assay
How it was run: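 Daunomycin (50 µg/mL) was the positive control. Methyl green absorbance was read on a plate reader.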

SF-268 = assay: Cytotoxicity against human SF268 cells after 48 hrs by MTT assay at up to 10 uM; type: functional, cell-based; how it was run: as §3
MCF7 = assay: Cytotoxicity against human MCF7 cells after 48 hrs by MTT assay; type: functional, cell-based; settings: MCF7, 48 h; how it was run: as §3

T1 sequence (P11388 whole entry): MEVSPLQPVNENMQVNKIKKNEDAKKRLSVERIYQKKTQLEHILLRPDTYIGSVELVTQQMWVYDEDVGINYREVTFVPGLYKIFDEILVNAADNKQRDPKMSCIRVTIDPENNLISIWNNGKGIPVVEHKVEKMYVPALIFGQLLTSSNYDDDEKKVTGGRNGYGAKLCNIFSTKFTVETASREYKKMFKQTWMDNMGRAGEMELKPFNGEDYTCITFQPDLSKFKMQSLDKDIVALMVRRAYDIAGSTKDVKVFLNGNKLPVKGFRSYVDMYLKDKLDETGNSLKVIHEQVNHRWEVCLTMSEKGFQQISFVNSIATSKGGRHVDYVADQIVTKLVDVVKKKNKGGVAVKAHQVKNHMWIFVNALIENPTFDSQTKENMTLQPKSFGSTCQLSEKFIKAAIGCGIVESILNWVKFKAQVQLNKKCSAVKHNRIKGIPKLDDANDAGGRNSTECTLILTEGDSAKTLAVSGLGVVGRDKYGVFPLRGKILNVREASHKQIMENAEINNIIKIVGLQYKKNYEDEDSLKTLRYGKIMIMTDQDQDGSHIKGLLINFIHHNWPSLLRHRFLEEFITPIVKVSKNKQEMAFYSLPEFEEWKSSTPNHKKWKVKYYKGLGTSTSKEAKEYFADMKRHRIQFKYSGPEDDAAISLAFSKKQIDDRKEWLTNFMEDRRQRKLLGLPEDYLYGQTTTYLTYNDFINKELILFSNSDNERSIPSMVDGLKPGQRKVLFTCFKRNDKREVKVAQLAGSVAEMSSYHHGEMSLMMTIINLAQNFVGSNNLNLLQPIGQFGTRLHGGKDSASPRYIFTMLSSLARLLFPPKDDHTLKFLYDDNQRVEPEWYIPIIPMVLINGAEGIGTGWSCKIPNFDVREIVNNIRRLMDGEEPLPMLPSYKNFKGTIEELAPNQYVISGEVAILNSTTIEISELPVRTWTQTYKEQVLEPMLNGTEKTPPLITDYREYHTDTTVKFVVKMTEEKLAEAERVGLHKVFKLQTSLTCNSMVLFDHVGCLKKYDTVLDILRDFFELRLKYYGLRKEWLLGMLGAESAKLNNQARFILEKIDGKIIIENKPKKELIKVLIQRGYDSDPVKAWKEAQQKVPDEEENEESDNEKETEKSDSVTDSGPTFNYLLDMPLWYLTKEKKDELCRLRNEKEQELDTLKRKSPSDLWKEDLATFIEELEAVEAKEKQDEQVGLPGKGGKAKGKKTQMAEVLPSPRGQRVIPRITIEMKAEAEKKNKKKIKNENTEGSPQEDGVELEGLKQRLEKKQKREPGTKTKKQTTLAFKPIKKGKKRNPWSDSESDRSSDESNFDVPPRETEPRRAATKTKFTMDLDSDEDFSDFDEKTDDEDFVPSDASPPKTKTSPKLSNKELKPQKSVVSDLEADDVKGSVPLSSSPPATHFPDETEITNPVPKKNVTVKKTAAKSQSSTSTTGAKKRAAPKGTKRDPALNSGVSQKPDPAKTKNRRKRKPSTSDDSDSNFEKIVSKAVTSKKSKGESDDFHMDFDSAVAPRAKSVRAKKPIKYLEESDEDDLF

| Activity (Saccharomyces cerevisiae [4]) | SMILES | Activity [1] | Activity (Saccharomyces cerevisiae [2]) | IC12 (concentration giving a 12 mm inhibition zone) (Saccharomyces cerevisiae [3]) [µg/mL] | also measured |
| --- | --- | --- | --- | --- | --- |
| – | COC(=O)[C@]1(C)CC[C@]2(C)CC[C@]3(C)C4=CC(=O)c5c(cc(O)c(O)c5C(=O)O)[C@]4(C)CC[C@@]3(C)[C@@H]2C1 | inactive | – | – | – |
| – | COC(=O)[C@]1(C)CC[C@]2(C)CC[C@]3(C)C4=CC(=O)c5c(cc(O)c(O)c5C=O)[C@]4(C)CC[C@@]3(C)[C@@H]2C1 | inactive | – | – | – |
| – | COC(=O)[C@]1(C)CC[C@]2(C)CC[C@]3(C)C4=CCc5c(cc(O)c(O)c5C)[C@]4(C)CC[C@@]3(C)[C@@H]2C1 | inactive | – | – | – |
| – | COc1cc([C@@H]2c3cc4c(cc3[C@@H](O[C@@H]3O[C@@H]5CO[C@@H](C)O[C@H]5[C@H](O)[C@H]3O)[C@H]3COC(=O)[C@H]23)OCO4)cc(OC)c1O | inactive | – | – | – |
| inactive | CC1=C(O)C(=O)C=C2C1=CC=C1[C@@]2(C)CC[C@@]2(C)[C@@H]3C[C@](C)(O)C(=O)C[C@]3(C)CC[C@]12C [20ALPHA-HYDROXYTINGENONE] | – | inactive | 185 | – |
| inactive | CC1=C2C3=CC=C4C(=CC(=O)C(O)=C4C)[C@]3(C)CC[C@@]2(C)[C@@H]2C[C@@H](C)[C@@H](O)C(=O)C2C1 (stereo not given in full) [BALAENONOL] | – | inactive | 220 | – |
| – | CC[C@@]1(O)C(=O)OCc2c1cc1n(c2=O)Cc2cc3ccccc3nc2-1 [CAMPTOTHECIN] | – | – | >20 | Activity (Saccharomyces cerevisiae [5]): 110 µg/mL; Activity (Saccharomyces cerevisiae [6]): 0.6 µg/mL |
| – | C[C@@]1(C(=O)O)CC[C@]2(C)CC[C@]3(C)C4=CC(=O)c5c(cc(O)c(O)c5C(=O)O)[C@]4(C)CC[C@@]3(C)[C@@H]2C1 [DEMETHYLZEYLASTERONE] | Active | – | – | IC50 [7]: 17.6 µM; Activity [8]: Active; Activity (NCI-H460): inactive; Activity (Nucleic Acid): Active; Activity (SF-268): inactive; IC50 (MCF7): 12.5 µM |
| – | COC1=C(N)C(=O)c2nc(-c3nc(C(=O)O)c(C)c(-c4ccc(OC)c(OC)c4O)c3N)ccc2C1=O [STREPTONIGRIN] | – | – | <0.4 | Activity (Saccharomyces cerevisiae [6]): 0.4 µg/mL |

| SMILES | Activity (Saccharomyces cerevisiae [4]) | Activity [1] | Activity (Saccharomyces cerevisiae [2]) | IC12 (concentration giving a 12 mm inhibition zone) (Saccharomyces cerevisiae [3]) [µg/mL] | also measured |
| --- | --- | --- | --- | --- | --- |
| CC1=C(O)C(=O)C=C2C1=CC=C1[C@@]2(C)CC[C@@]2(C)[C@@H]3C[C@@H](C)C(=O)C[C@]3(C)CC[C@]12C [TINGENONE] | inactive | – | inactive | 325 | – |

Source: ChEMBL document CHEMBL1156357, “Catalytic inhibition of topoisomerase IIalpha by demethylzeylasterone, a 6-oxophenolic triterpenoid from Kokoona zeylanica” (J Nat Prod, 2001)
